Measured values as given in ChEMBL document CHEMBL1129074, “Inhibitors of human immunodeficiency virus type 1 derived from gp41 transmembrane protein: structure--activity studies” (J Med Chem, 1996).
Square brackets hold non-standard residues; d marks the D form. Peptide text beside a SMILES is read from it. Ahx = NCCCCCC(=O)O

Key:
MT4 [1] = test: (§1) Inhibitory potency of gp41 fragment against HIV-1 induced cytopathic effect in MT-4 cell assay at 20 uM; assay type: functional; conditions: Homo sapiens
Summary of the method: (§2)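 MT4 cells (exponential growth) at 5×10^5 cells/mL infected with HIV-1 IIIB (100× TCID50) for 1 h at 37 °C, diluted 6-fold, added to serially diluted peptide in RPMI 1640/FCS medium; mock-infected controls. After 5 days at 37 °C, 5% CO2, cells lysed with Nonidet-40 and DNA content read by propidium iodide. Inhibition = restoration of infected-cell growth relative to uninfected controls; cytotoxicity measured in parallel.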

MT4 [2] = test: Inhibitory potency of gp41 fragment against HIV-1 induced cytopathic effect in MT-4 cell assay at 200 uM; assay type: functional; conditions: Homo sapiens
MT4 [3] = test: Inhibitory potency of gp41 fragment against HIV-1 induced cytopathic effect in MT-4 cell assay at 5 uM; assay type: functional; conditions: Homo sapiens
MT4 [4] = test: Inhibitory potency of gp41 fragment against HIV-1 induced cytopathic effect in MT-4 cell assay at 6.4 uM; assay type: functional; conditions: Homo sapiens
MT4 [5] = test: as §1; assay type: functional, Homo sapiens; conditions: Homo sapiens, MT4; summary of the method: as §2
MT4 [6] = test: Inhibitory potency of gp41 fragment against HIV-1 induced cytopathic effect in MT-4 cell assay at 8 uM; assay type: functional; conditions: Homo sapiens
MT4 [7] = test: Inhibitory potency of gp41 fragment against HIV-1 induced cytopathic effect in MT-4 cell assay; assay type: functional, cell-based; conditions: Homo sapiens
MT4 [8] = test: Inhibitory potency of gp41 fragment against HIV-1 induced cytopathic effect in MT-4 cell assay at 16 uM; assay type: functional; conditions: Homo sapiens
MT4 [9] = test: Inhibitory potency of gp41 fragment against HIV-1 induced cytopathic effect in MT-4 cell assay at 40 uM; assay type: functional; conditions: Homo sapiens
MT4 [10] = test: Inhibitory potency of gp41 fragment against HIV-1 induced cytopathic effect in MT-4 cell assay at 80 uM; assay type: functional; conditions: Homo sapiens

Question: Which inhibition at 20 µM (MT4 [1]) does the source give for `CC[C@H](C)[C@H](NC(=O)CNC(=O)[C@H](Cc1c[nH]c2ccccc12)NC(=O)[C@@H](NC(=O)[C@@H](NC(=O)[C@H](CC(C)C)NC(=O)[C@H](CCC(N)=O)NC(=O)[C@H](CC(C)C)NC(=O)[C@H](CC(C)C)NC(=O)CNC(=O)CNC(=O)[C@H](CS)NC(C)=O)[C@@H](C)O)C(C)C)C(=O)N[C@@H](CCCCN)C(=O)N[C@@H](CCC(N)=O)C(=O)N[C@@H](CC(C)C)C(=O)N[C@@H](CCC(N)=O)C(=O)N[C@@H](C)C(=O)N[C@@H](CCCN=C(N)N)C(=O)N[C@H](C(=O)N[C@@H](CC(C)C)C(=O)O)[C@@H](C)CC` (Ac-CGGLLQLTVWGIKQLQARIL-OH) here?
Answer: 30%

Question: Which inhibition at 20 µM (MT4 [1]) does the source give for `CC[C@H](C)[C@H](NC(=O)CNC(=O)[C@H](Cc1c[nH]c2ccccc12)NC(=O)[C@@H](NC(=O)[C@@H](NC(=O)[C@H](CC(C)C)NC(=O)[C@H](CCC(N)=O)NC(=O)[C@H](CC(C)C)NC(=O)[C@H](CC(C)C)NC(=O)[C@H](Cc1c[nH]cn1)NC(=O)[C@H](CCC(N)=O)NC(=O)[C@H](CCC(N)=O)NC(=O)[C@H](C)NC(=O)[C@H](CCC(=O)O)NC(=O)[C@@H](NC(=O)[C@H](C)NC(=O)[C@H](CCCN=C(N)N)NC(=O)[C@H](CC(C)C)NC(=O)[C@H](CC(C)C)NC(=O)[C@H](CC(N)=O)NC(=O)[C@H](CC(N)=O)NC(C)=O)[C@@H](C)CC)[C@@H](C)O)C(C)C)C(=O)N[C@@H](C)C(=O)N[C@@H](C)C(=O)N[C@@H](CC(C)C)C(=O)N[C@@H](CCC(N)=O)C(=O)N[C@@H](C)C(=O)N[C@@H](CCCN=C(N)N)C(=O)N[C@H](C(=O)N[C@@H](C)C(=O)N[C@@H](C)C(=O)N[C@H](C(=O)N[C@@H](CCC(=O)O)C(=O)N[C@@H](C)C(=O)N[C@@H](Cc1ccc(O)cc1)C(=O)N[C@@H](CC(C)C)C(=O)N[C@@H](C)C(=O)N[C@@H](C)C(=O)N[C@@H](CCC(N)=O)C(=O)O)C(C)C)[C@@H](C)CC` (Ac-NNLLRAIEAQQHLLQLTVWGIAALQARIAAVEAYLAAQ-OH) here?
Answer: 22%

Question: How did the inhibition at 200 µM (MT4 [2]) turn out when `CC[C@H](C)[C@H](NC(=O)CCCCCNC(=O)CCCCCNC(=O)CCCCCNC(=O)[C@H](CC(C)C)NC(=O)[C@H](CCC(N)=O)NC(=O)[C@H](CC(C)C)NC(=O)[C@H](CC(C)C)NC(=O)[C@H](Cc1c[nH]cn1)NC(=O)[C@H](CCC(N)=O)NC(C)=O)C(=O)N[C@@H](CCCCN)C(=O)N[C@@H](CCC(N)=O)C(=O)N[C@@H](CC(C)C)C(=O)N[C@@H](CCC(N)=O)C(=O)N[C@@H](C)C(=O)N[C@@H](CCCN=C(N)N)C(=O)N[C@H](C(=O)N[C@@H](CC(C)C)C(=O)N[C@@H](C)C(=O)N[C@H](C(=O)N[C@@H](CCC(=O)O)C(=O)O)C(C)C)[C@@H](C)CC` (Ac-QHLLQL[Ahx][Ahx][Ahx]IKQLQARILAVE-OH) was run?
Answer: 0%

Question: `CC[C@H](C)[C@H](N)C(=O)N[C@@H](CCCCN)C(=O)N[C@@H](CCC(N)=O)C(=O)N[C@@H](CC(C)C)C(=O)N[C@@H](CCC(N)=O)C(=O)N[C@@H](C)C(=O)N[C@@H](CCCN=C(N)N)C(=O)N[C@H](C(=O)N[C@@H](CC(C)C)C(=O)N[C@@H](C)C(=O)N[C@H](C(=O)N[C@@H](CCC(=O)O)C(=O)N[C@@H](CCCN=C(N)N)C(=O)N[C@@H](Cc1ccc(O)cc1)C(=O)N[C@@H](CC(C)C)C(=O)N[C@@H](CCCCN)C(=O)N[C@@H](CC(=O)O)C(=O)N[C@@H](CCC(N)=O)C(=O)O)C(C)C)[C@@H](C)CC` (H-IKQLQARILAVERYLKDQ-OH) was tested. Which inhibition at 200 µM (MT4 [2]) did it give?
Answer: 0%

Question: For `CC[C@H](C)[C@H](NC(=O)CNC(=O)[C@H](Cc1c[nH]c2ccccc12)NC(=O)[C@@H](NC(=O)[C@@H](NC(=O)[C@H](CC(C)C)NC(=O)[C@H](CCC(N)=O)NC(=O)[C@H](CC(C)C)NC(=O)[C@H](CC(C)C)NC(=O)[C@H](Cc1c[nH]cn1)NC(=O)[C@H](CCC(N)=O)NC(=O)[C@H](CCC(N)=O)NC(=O)[C@H](C)NC(=O)[C@H](CCC(=O)O)NC(=O)[C@@H](NC(=O)[C@H](C)NC(=O)[C@H](CCCN=C(N)N)NC(=O)[C@H](CC(C)C)NC(=O)[C@H](CC(C)C)NC(=O)[C@H](CC(N)=O)NC(=O)[C@@H](N)CC(N)=O)[C@@H](C)CC)[C@@H](C)O)C(C)C)C(=O)N[C@@H](CCCCN)C(=O)N[C@@H](CCC(N)=O)C(=O)N[C@@H](CC(C)C)C(=O)N[C@@H](CCC(N)=O)C(=O)N[C@@H](C)C(=O)N[C@@H](CCCN=C(N)N)C(=O)N[C@H](C(=O)N[C@@H](CC(C)C)C(=O)N[C@@H](C)C(=O)N[C@H](C(=O)N[C@@H](CCC(=O)O)C(=O)O)C(C)C)[C@@H](C)CC` (H-NNLLRAIEAQQHLLQLTVWGIKQLQARILAVE-OH), which inhibition at 5 µM (MT4 [3]) is on record?
Answer: 37%

Question: With `CCCCCCCCCCCCC(N)C(=O)N[C@@H](CC(C)C)C(=O)N[C@@H](CCC(N)=O)C(=O)N[C@@H](CC(C)C)C(=O)N[C@H](C(=O)N[C@H](C(=O)N[C@@H](Cc1c[nH]c2ccccc12)C(=O)NCC(=O)N[C@H](C(=O)N[C@@H](CCCCN)C(=O)N[C@@H](CCC(N)=O)C(=O)N[C@@H](CC(C)C)C(=O)N[C@@H](CCC(N)=O)C(=O)N[C@@H](C)C(=O)N[C@@H](CCCN=C(N)N)C(=O)N[C@H](C(=O)O)[C@@H](C)CC)[C@@H](C)CC)C(C)C)[C@@H](C)O` (some centres undefined) (HELM PEPTIDE1{[CCCCCCCCCCCCC(N)C(=O)[*:2]].L.Q.L.T.V.W.G.I.K.Q.L.Q.A.R.I}$$$$V2.0) as the compound, how does the inhibition at 6.4 µM (MT4 [4]) read?
Answer: 37%

Question: With `CCCCCCCCCCCCC(N)C(=O)N[C@@H](CCC(N)=O)C(=O)N[C@@H](Cc1c[nH]cn1)C(=O)N[C@@H](CC(C)C)C(=O)N[C@@H](CC(C)C)C(=O)N[C@@H](CCC(N)=O)C(=O)N[C@@H](CC(C)C)C(=O)N[C@H](C(=O)N[C@H](C(=O)N[C@@H](Cc1c[nH]c2ccccc12)C(=O)NCC(=O)N[C@H](C(=O)N[C@@H](CCCCN)C(=O)N[C@@H](CCC(N)=O)C(=O)N[C@@H](CC(C)C)C(=O)N[C@@H](CCC(N)=O)C(=O)N[C@@H](C)C(=O)N[C@@H](CCCN=C(N)N)C(=O)N[C@H](C(=O)N[C@@H](CC(C)C)C(=O)N[C@@H](C)C(=O)N[C@H](C(=O)N[C@@H](CCC(=O)O)C(=O)N[C@@H](CCCN=C(N)N)C(=O)N[C@@H](Cc1ccc(O)cc1)C(=O)N[C@@H](CC(C)C)C(=O)N[C@@H](CCCCN)C(=O)N[C@@H](CC(=O)O)C(=O)N[C@@H](CCC(N)=O)C(=O)O)C(C)C)[C@@H](C)CC)[C@@H](C)CC)C(C)C)[C@@H](C)O` (some centres undefined) (HELM PEPTIDE1{[CCCCCCCCCCCCC(N)C(=O)[*:2]].Q.H.L.L.Q.L.T.V.W.G.I.K.Q.L.Q.A.R.I.L.A.V.E.R.Y.L.K.D.Q}$$$$V2.0) as the compound, how does the inhibition at 20 µM (MT4 [5]) read?
Answer: 0%

Question: What about the inhibition at 5 µM (MT4 [3]) of the same compound?
Answer: 10%

Question: And the inhibition at 8 µM (MT4 [6])?
Answer: 15%

Question: `CCCCCCCCCCCCC(N)C(=O)N[C@@H](CCC(N)=O)C(=O)N[C@@H](CC(C)C)C(=O)N[C@H](C(=O)N[C@H](C(=O)N[C@@H](Cc1c[nH]c2ccccc12)C(=O)NCC(=O)N[C@H](C(=O)N[C@@H](CCCCN)C(=O)N[C@@H](CCC(N)=O)C(=O)N[C@@H](CC(C)C)C(=O)N[C@@H](CCC(N)=O)C(=O)N[C@@H](C)C(=O)N[C@@H](CCCN=C(N)N)C(=O)N[C@H](C(=O)O)[C@@H](C)CC)[C@@H](C)CC)C(C)C)[C@@H](C)O` (some centres undefined) (HELM PEPTIDE1{[CCCCCCCCCCCCC(N)C(=O)[*:2]].Q.L.T.V.W.G.I.K.Q.L.Q.A.R.I}$$$$V2.0) was tested. Which IC50 (MT4 [7]) did it give?
Answer: 8.9 µM

Question: And the inhibition at 16 µM (MT4 [8])?
Answer: 32%

Question: Which inhibition at 40 µM (MT4 [9]) does the source give for `CC[C@H](C)[C@H](NC(=O)[C@H](CCCN=C(N)N)NC(=O)[C@H](C)NC(=O)[C@H](CCC(N)=O)NC(=O)[C@H](CC(C)C)NC(=O)[C@H](CCC(N)=O)NC(=O)[C@H](CCCCN)NC(=O)[C@@H](NC(=O)CNC(=O)[C@H](Cc1c[nH]c2ccccc12)NC(=O)[C@@H](NC(=O)[C@@H](NC(=O)[C@H](CC(C)C)NC(=O)[C@H](CCC(N)=O)NC(=O)[C@H](CC(C)C)NC(=O)CCCCCN)[C@@H](C)O)C(C)C)[C@@H](C)CC)C(=O)O` (HELM PEPTIDE1{[NCCCCCC(=O)[*:2]].L.Q.L.T.V.W.G.I.K.Q.L.Q.A.R.I}$$$$V2.0) here?
Answer: 33%

Question: How did the inhibition at 40 µM (MT4 [9]) turn out when `CC[C@H](C)[C@H](NC(=O)[C@H](CCCN=C(N)N)NC(=O)[C@H](C)NC(=O)[C@H](CCC(N)=O)NC(=O)[C@H](CC(C)C)NC(=O)[C@H](CCC(N)=O)NC(=O)[C@H](CCCCN)NC(=O)[C@@H](NC(=O)CNC(=O)[C@H](Cc1c[nH]c2ccccc12)NC(=O)[C@@H](NC(=O)[C@@H](NC(=O)[C@H](CC(C)C)NC(=O)[C@H](CCC(N)=O)NC(=O)CCCCCN)[C@@H](C)O)C(C)C)[C@@H](C)CC)C(=O)O` (HELM PEPTIDE1{[NCCCCCC(=O)[*:2]].Q.L.T.V.W.G.I.K.Q.L.Q.A.R.I}$$$$V2.0) was run?
Answer: 11%

Question: For `CC[C@H](C)[C@H](NC(=O)[C@H](CCCN=C(N)N)NC(=O)[C@H](C)NC(=O)[C@H](CCC(N)=O)NC(=O)[C@H](CC(C)C)NC(=O)[C@H](CCC(N)=O)NC(=O)CCCCCNC(=O)CCCCCNC(=O)[C@@H](NC(=O)[C@@H](NC(=O)[C@H](CC(C)C)NC(=O)[C@H](CCC(N)=O)NC(=O)[C@H](CC(C)C)NC(=O)[C@H](CC(C)C)NC(=O)[C@H](Cc1c[nH]cn1)NC(=O)[C@H](CCC(N)=O)NC(C)=O)[C@@H](C)O)C(C)C)C(=O)N[C@@H](CC(C)C)C(=O)N[C@@H](C)C(=O)N[C@H](C(=O)N[C@@H](CCC(=O)O)C(=O)O)C(C)C` (HELM PEPTIDE1{[ac].Q.H.L.L.Q.L.T.V.[O=C(CCCCCN[*:1])[*:2]].[O=C(CCCCCN[*:1])[*:2]].Q.L.Q.A.R.I.L.A.V.E}$$$$V2.0), which inhibition at 80 µM (MT4 [10]) is on record?
Answer: 27%
